# Bioassay records deposited in PubChem by several laboratories.
# This is a sample that favours compounds with a hit; in the whole collection about 2.3% have one here.
# ABCG2 inh: ABCG2 efflux pump inhibitors, primary screen, multiplex with ABCB1, IgMXP3 cells, flow cytometry. inhibition, % at 6.6 µM. AID 1325, 2008. JC-1 efflux. 190,000 compounds, 0.1% hits;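 active = inhibition above 80%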;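 note: 0% = DMSO and 100% = nicardipine control wells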
#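 Test system: ABCG2 IgMXP3 and barcoded ABCB1 CCRF-Adr cell mix; Schedule: cells with compound and JC-1, 10 min at 25 °C, rotating, no wash; Technique: flow cytometry of retained JC-1 fluorescence; Measure: % inhibition of efflux relative to nicardipine and DMSO; Controls: nicardipine high and DMSO low controls.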
# ABCB1 inh: ABCB1 efflux pump inhibitors, primary screen, cell-based, multiplex, flow cytometry, ABCG2 counter-screen | CCRF-Adr cells, JC-1 efflux | inhibition, % at 6.6 µM | 190,000 compounds, 0.067% hits | AID 1326, 2008; in the data active = inhibition above about 40%;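 note: 0% = vehicle and 100% = reference inhibitor; higher value means more JC-1 retained so stronger ABCB1 efflux block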
# Arbovirus inh: antivirals against arbovirus infection, primary screen, cell-based, full library, 10K replicate subset. inhibition, % at 10 µM. arbovirus infection cell-based antiviral screen. 200,000 compounds, 0.37% hits; in the data active = inhibition above about 30%
# RAM inhibit: inhibitors of the yeast RAM network, primary screen, dse1pr::URA3 reporter, 5-FOA selection; 190,000 compounds, 1.8% hits; S. cerevisiae dse1pr::URA3 reporter, 5-FOA growth OD615, 2 d; analog-sensitive cbk1-as2 kinase mutant strain; inhibition, % at 50 µM;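 active = inhibition above a set limit, 3 SD over mean compound inhibition, cut at about 8.4% in these data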;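 note: 0% = DMSO-only wells with no growth and 100% = 10 µM 1-NA-PP1 full growth; inhibition rescues growth on 5-FOA so higher OD means more RAM inhibition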
# * marks the source's active call; other numbers are inactive results.
SMILES,ABCG2 inh,ABCB1 inh,Arbovirus inh,RAM inhibit
Cc1cc(C)c2c(c1)-c1c(ssc1=S)C(C)(C)N2C(=O)CN1C(=O)c2ccccc2C1=O,30.6,6.3,-6.1,11.2*
COc1ccc(-n2nnnc2SCC(=O)c2cc3ccccc3o2)cc1,0.5,-0.4,-8.9,8.5*
COC(=O)c1c(N(S(C)(=O)=O)S(C)(=O)=O)sc2c1CCN(c1ncc(C(F)(F)F)cc1Cl)C2,17.5,0.7,48.1*,0.2
O=C(CSc1nnc(-c2ccccc2Cl)o1)Nc1ccc2c(c1)OCCO2,2.0,0.2,-8.5,4.7
C#Cc1ccc([C@@H]2C=C(C(=O)OCC=C)O[C@H](OCc3ccc(CO)cc3)C2)cc1,3.8,0.6,6.6,10.3*
CN1C(=O)/C(=N\OC(=O)c2cccc3ccccc23)c2ccccc21,3.9,-0.7,6.7,0.2
O=C(Nc1ccc(Cl)cn1)c1ccc(COc2ccccc2Br)o1,25.3,0.5,-33.2,11.1*
COc1cccc(/C=C2\SC(=S)N(CC3CCCO3)C2=O)c1 (stereo not drawn),2.8,-0.2,11.3,8.6*
CCOc1ccc2[nH]c(=O)c(CN(CC3CCCN3CC)C(=O)NCc3ccccc3)cc2c1 (stereo not drawn),2.3,0.4,-0.4,0.5
COC(=O)c1sc2ncccc2c1OCc1c(Cl)cccc1Cl,11.8,0.2,7.4,2.8
CN1CCN(c2ccccc2NC(=O)c2ccc(-c3ccc(Cl)cc3Cl)o2)CC1,3.1,3.5,-40.4,3.2
O=C(Nc1cccc(Cl)c1)Nc1ccnc(-c2cccnc2)n1,1.2,-0.1,34.4*,0.6
O=C(Nc1ccccc1N1CCCCC1)c1ccc(-c2cccc(Cl)c2)o1,7.2,0.5,-38.4,9.5*
CCCC(C)NC(=O)COc1ccc(Sc2ccc(OCC(=O)NC(C)CCC)cc2)cc1 (stereo not drawn),20.2,1.6,-4.1,10.5*
O=C(CSc1nc2ccc(NC(=O)C3CCCCC3)cc2s1)NCC1CCCO1 (stereo not drawn),0.9,0.1,-4.5,0.9
c1ccc(-c2csc3ncnc(NCCCN4CCOCC4)c23)cc1,10.5,1.6,43.0*,1.2
CCOc1ccc(/C=N/NC(=O)C2(O)c3ccccc3-c3ccccc32)cc1,-1.3,1.0,-3.9,1.6
O=C(C1CC1c1ccccc1)N1CCN(c2cccc(Cl)c2)CC1 (stereo not drawn),3.5,0.6,-23.6,9.5*
CCOC(=O)c1csc(NC(=O)c2ccc(S(=O)(=O)N(C)C)cc2)n1,1.7,0.3,-1.1,2.0
O=C(N[C@@H](Cc1ccccc1)C(=O)O)c1ccc(C(F)(F)F)cc1,0.1,0.2,1.9,2.2
C/C(CC(=O)Nc1ccc2c(c1)OCO2)=N\NC(=O)OC(C)(C)C,2.6,0.0,-22.4,2.6
O=C(CCCN1C(=O)c2cccnc2C1=O)Nc1ccccc1F,2.4,0.0,10.3,-0.9
Cc1nc(NS(=O)(=O)c2ccccc2C)c2c3c(sc2n1)CCC3,-0.5,0.4,37.7*,0.9
O=C(CC1SC(=O)N(Cc2ccc(Cl)cc2)C1=O)Nc1nccs1 (stereo not drawn),3.6,1.1,-2.8,3.4
CC(C)OCCCN1CN(S(=O)(=O)c2cccc(Cl)c2)c2nc3ccccc3nc21,4.2,1.7,2.7,9.1*
SMILES,ABCG2 inh,ABCB1 inh,Arbovirus inh,RAM inhibit
COc1ccc(/C=N/Nc2nc(Nc3ccccc3)nc(N3CCCCC3)n2)cc1OC,0.1,0.1,-13.5,0.0
C=CCN(CC=C)c1ccc(N2C(=O)C3CCCCC3C2=O)cc1[N+](=O)[O-] (stereo not drawn),4.7,3.4,6.4,9.0*
CCc1ccc(NC(=S)NC2CCN(Cc3ccccc3)CC2)cc1,0.4,0.7,-0.9,0.0
O=C(c1ccc(COc2c(F)c(F)cc(F)c2F)o1)N1CCN(c2ccccc2)CC1,1.1,0.3,-3.2,11.3*
CC(C)CCNC(=O)CCCC1=NS(=O)(=O)c2ccccc2N1,4.1,0.7,1.0,0.8
O=c1c2cccnc2[nH]c(=S)n1CCCN1CCN(c2ccccc2F)CC1,0.2,0.3,0.1,1.1
CN(C)c1ccc(NC(=O)CSCc2nc3c(nnn3Cc3ccc(F)cc3)c(=O)[nH]2)cc1,2.1,0.3,-1.7,1.6
CCc1cc2cc3c(cc2nc1SCC(=O)Nc1cc(OC)c(OC)cc1C(=O)O)OCO3,0.7,0.3,20.2,9.5*
Cn1c(=O)[nH]c(=O)c2c1nc(CN1CCN(c3cccc(Cl)c3)CC1)n2CCCc1ccccc1,2.8,2.9,-6.5,9.5*
